# Screens: PubChem BioAssay, The Scripps Research Institute Molecular Screening Center
# OX1R antag-1: OX1R (human) antagonism; 1.8% of 330,000 active; inhibition, % at 6.6 µM; OX1R-expressing cells, FRET antagonist read-out; AID 485270; in the data active means inhibition mostly above about 38%, no sharp cut-off; inactive means mostly below about 40%;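 further: 0% = agonist challenge alone and 100% = reference antagonist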
# CHO parental Ca: counter-screen: ATP calcium response change in parental CHO cells. parental CHO-K1, ATP-induced calcium, Fluo-8 fluorescence. inhibition, % at 5.6 µM. 0.63% of 330,000 active;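 active means inhibition above that plate's mean sample inhibition plus 3 SD, cut at about 26% in these data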;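 further: 0% = ATP-challenged DMSO wells and 100% = DMSO wells without ATP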
#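 Test system: parental CHO cells; detection: calcium-sensitive Fluo-8 fluorescence; evaluation: percent inhibition of calcium signal; also added: ATP as calcium-mobilizing challenge; repeats: one well per compound; control set: ATP-challenged DMSO wells low, unchallenged DMSO wells high; compound: single nominal dose of 5.6 µM per compound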
# TAAR1 ag: agonists of human TAAR1 | CHO RD-HGA16 TAAR1, Fluo-8 calcium fluorescence; vehicle wells 0%, saturating PEA agonist 100% | activation, % at 3 µM | 0.99% of 360,000 active | AID 624467;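 active means activation above the mean activation of all test compounds in the run plus 3 SD, cut at about 38% in these data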
#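 Signal – calcium-sensitive Fluo-8 signal, excitation 470-495, emission 515-575 nm · System – RD-HGA16 (CHO) cells co-expressing Gα16 and hTAAR1 · Incubation – 17-24 h seeding, 75 min 37 °C dye, 30 min RT · Compound dosing – 3 µM single concentration · Repeats – no replicates (n 1)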
# OX1R antag-2: human HCRTR1 antagonism | O43613 | inhibition, % at 5 µM | 0.43% of 330,000 active | CHO/OX1R cells, Fluo-8 calcium fluorescence, orexin A;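 active means inhibition above its plate's threshold, mean inhibition of all tested compounds on the plate plus 3 SD, cut at about 37% in these data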;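 further: 0% = orexin A challenge wells and 100% = SB-334867-A antagonist wells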
# GPR7 antag: blocks human GPR7 receptor signaling | GPR7-expressing cells, fluorescence antagonist assay | inhibition, % at 4.4 µM | 1.1% of 290,000 active | AID 1861; in the data active means inhibition above about 16%, passing the limit was not always enough;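 further: cells stimulated with the agonist NPW; 0% = agonist with vehicle and 100% = vehicle without agonist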
# Target sequence (P48145 whole entry, looked up): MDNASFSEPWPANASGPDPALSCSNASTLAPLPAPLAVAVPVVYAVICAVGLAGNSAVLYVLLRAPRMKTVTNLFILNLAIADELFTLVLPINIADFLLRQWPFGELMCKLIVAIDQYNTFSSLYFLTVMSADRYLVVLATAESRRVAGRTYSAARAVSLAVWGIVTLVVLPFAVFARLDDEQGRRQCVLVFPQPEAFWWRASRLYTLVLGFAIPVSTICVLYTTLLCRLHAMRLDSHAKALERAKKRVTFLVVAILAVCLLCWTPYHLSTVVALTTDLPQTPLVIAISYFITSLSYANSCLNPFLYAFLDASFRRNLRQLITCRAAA
# TAAR1 antagonist: human TAAR1 antagonism; Q96RJ0; CHO RD-HGA16 TAAR1, Fluo-8 calcium fluorescence, antagonist; inhibition, % at 3 µM; 1.5% of 360,000 active;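 active means inhibition above a per-plate cutoff, the mean inhibition of test compounds on that plate plus 3 SD, cut at about 49% in these data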;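 further: 0% = DMSO plus EC80 beta-PEA response and 100% = DMSO alone without agonist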
#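 Test system: RD-HGA16 CHO cells with stable hTAAR1 and Gα16 / Probe or stimulus: EC80 β-phenethylamine stimulus / Times: seeding 17-24 h prior, 75-min 37 °C, 30-min RT dye loading / Detection: Fluo-8 calcium-sensitive fluorescence / Read-out basis: % inhibition scaled between DMSO and EC80 PEA controls / Repeats: singlicate, one well per test compound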
# Active calls of the source: *; . = not tested or not shown. An excerpt weighted towards active compounds, which were near 4.6% of everything screened.
SMILES,OX1R antag-1,CHO parental Ca,TAAR1 ag,OX1R antag-2,GPR7 antag,TAAR1 antagonist
COC(=O)N/N=C/c1cc(OC)c(O)c([N+](=O)[O-])c1,51*,-4,3,-18,-2,3
Cc1cccc(-c2ocnc2C(=O)Nc2ccccc2NC(=O)c2ccccn2)c1,66*,-12,-2,-26,-20,18
CCC(=O)N/C(=N/c1nc(C)cc(C)n1)Nc1ccccc1,13,-26,-3,-14,19,-6
COc1cccc(C(=O)Nc2nc(-c3ccc(S(=O)(=O)N4CCOCC4)cc3)cs2)c1,29,12,21,-15,-1,50*
CC(=O)[C@@]1(O)Cc2c(O)c3c(c(O)c2[C@H](O[C@H]2C[C@H](N)[C@H](O)[C@H](C)O2)C1)C(=O)c1ccccc1C3=O,.,.,66*,.,.,44
CCCCCc1c(-c2ccccc2OC)ncn1CCc1ccccc1OC,.,.,36,.,.,51*
COc1cc(C(=O)Nc2cccc(NC(=O)c3ccccc3)c2)cc(OC)c1OC,8,-15,14,-16,-22,46
Cc1c(Cl)cccc1NC(=O)C(=O)NNC(=O)c1ccccc1F,18,24*,2,4,6,-13
Cc1cc(N2CCNC[C@@H]2C)ccc1N1C[C@@H](C)O[C@@H](C)C1,.,.,3,.,.,-5
O=C(COc1ccccc1C(=O)O)Nc1nc2ccc([N+](=O)[O-])cc2s1,59*,42*,8,37,-13,-7
COc1cccc(-c2cnc3c(NC(C)=O)cc(-c4cccc(NS(C)(=O)=O)c4)cn23)c1,.,.,7,.,.,50*
CCCCCCn1c(=O)c(-c2ccccc2)c(O)c2ccccc21,14,-18,-2,-23,-11,-6
CCN1CCN(c2ncnc3c2cnn3-c2ccccc2)CC1,13,-4,1,-23,-4,9
CCC(C)NC(=O)c1cc(-c2cccs2)nc2ccccc12 (configuration not stated),8,-15,10,-18,-12,14
CCOC(=O)c1nn(-c2ccc(C)c(C)c2)c(=O)c(C#N)c1C,44*,-18,2,-30,-4,-24
CCOc1ncccc1C(=O)Nc1nnc(C2CC2)s1,74*,-12,3,9,0,5
NS(=O)(=O)c1ccc(NC(=O)COC(=O)CCNC(=O)NC23CC4CC(CC(C4)C2)C3)cc1,5,4,1,-6,17*,-2
C=CC[C@H](CC(=O)N(CCO)Cc1ccccc1)C(=O)N[C@@H](C)COC(=O)[C@@H](CC=C)Cc1ccc(F)cc1,25,-17,20,3,.,54*
CCC(=O)c1ccc(OCC(=O)Nc2cccc(S(=O)(=O)N(C)c3ccccc3)c2)cc1,27*,44*,16,77*,.,76*
CCc1ccc([C@H]2C[C@H]3[C@H]4C(=O)N(c5ccccc5)C(=O)[C@H]4CC(=O)[C@@H]3CN2S(=O)(=O)c2ccc(C)cc2)cc1,.,.,2,.,.,-4
N/C(=N/OC(=O)c1cccc([N+](=O)[O-])c1)c1cccc([N+](=O)[O-])c1,10,0,2,9,-11,-14
O=C1N=C(N2CCOCC2)S/C1=C\c1ccc(OS(=O)(=O)c2ccccc2)cc1,2,-14,10,-33,7,15
COC(=O)C1=C(C)N(C)C(=NCc2ccccc2C(F)(F)F)NC1c1ccc(C(F)(F)F)cc1 (configuration not stated),.,.,19,.,.,24
COc1ccc(OC)c(-n2c(SCC(=O)N3CCc4ccccc43)nc3c(c2=O)SCC3)c1,39*,-12,.,-18,-2,.
COC(=O)C[C@@H]1CC[C@H](NC(=O)CC2CC2)[C@@H](CO)O1,.,.,0,.,.,-3
SMILES,OX1R antag-1,CHO parental Ca,TAAR1 ag,OX1R antag-2,GPR7 antag,TAAR1 antagonist
CCN(CC)C(=O)C1=C(C)N(Cc2ccccc2)C(=O)C(CC(=O)NCc2cccc3ccccc23)C1 (configuration not stated),.,.,16,.,.,-21
COc1ccc2c(c1)CO[C@]21O[C@H](CCO)C[C@H](O)[C@H]1O,.,.,2,.,.,-12
CCOC(=O)[C@@H]1[C@H]2COc3ccccc3[C@@H]2N2C(=O)N(c3cccc(Cl)c3)C(=O)[C@]12C,20,-29,15,-38,4,-11
Cc1ccc(NC(=O)CSc2cccc[n+]2[O-])c([N+](=O)[O-])c1,69*,-1,1,-1,-6,-31
Cc1cc(/C=N/NC(N)=S)c(C)n1-c1cccc(Cl)c1,9,-3,21,11,-1,12
Nc1[nH]c2cc([N+](=O)[O-])ccc2c1-c1ccccn1,17,37*,19,51*,9,69*
